# Test results as given in ChEMBL document CHEMBL4354869, “pH-Dependent Grafting of Cancer Cells with Antigenic Epitopes Promotes Selective Antibody-Mediated Cytotoxicity” (J Med Chem, 2020).
# Activity calls are given as the source filed them. No cut-off for these calls is given here. Peptide text beside a SMILES is read from it. * marks the point of attachment. Dnp = O=[N+]([O-])c1ccc(*)c([N+](=O)[O-])c1
# Columns and labels:
# [1] = system: MDA-MB-231; experiment: Induction of opsonization in human MDA-MB-231 cells assessed as increase in recruitment of anti-DNP antibody to cell surface at 1 uM measured after 5 to 10 mins at pH 6 to 7.4 by AlexaFluor-488-conjugated anti-DNP antibody based flow cytometry; format: functional
# In short: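 Conjugate pre-incubated 1 h RT at 20 μM in 5 mM sodium phosphate pH 9.0, diluted, then pH adjusted with citrate buffer. MDA-MB-231 (350000 cells, suspension) exposed to 1 μM for 5 or 10 min, 37 °C, pH 7.4 or 6.0, washed, stained with 25 μg/mL anti-DNP-A488 30 min at 4 °C, PFA-fixed. Flow cytometry, ≥3000 events; fold over pH 7.4 antibody-only cells.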
# [2] = system: Lipid bilayer; experiment: Binding affinity to POPC large unilamellar vesicle at 1:300 ratio measured after 30 mins at pH 5 to 7.4 by circular dichroism spectroscopic analysis
# In short: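 Peptide (20 μM stock in 5 mM sodium phosphate pH 8.0; 7 μM final) mixed with POPC LUVs (extruded, 100 nm pores) at 1:300, pH lowered with HCl, 30 min RT. Far-UV CD 260–200 nm in 0.1 cm cuvette, ≥5 scans averaged, liposome spectrum subtracted; expressed as mean residue molar ellipticity.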
# [3] = system: MDA-MB-231; experiment: Induction of opsonization in human MDA-MB-231 cells assessed as increase in recruitment of anti-DNP antibody to cell surface at 1 uM measured after 1 hr at pH 6 to 7.4 by AlexaFluor-488-conjugated anti-DNP antibody based flow cytometry; format: functional
# [4] = Drug internalization in human MDA-MB-231 cells assessed as increase in fluorescence at 1 uM measured after 30 mins at pH 6 to 7.4 in presence of FITC-labeled anti-human IgG by flow cytometric method; format: ADME, cell-based; conditions: mda-mb-231, pH 6, 0.5 h
# In short: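 Control for specificity: MDA-MB-231 treated with 1 μM conjugate at pH 7.4 or 6.0 (5–10 min, 37 °C), washed, then incubated ± 25 μg/mL FITC anti-human IgG in PBS/10% FBS, 30 min at 4 °C, fixed, read by flow cytometry.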
# [5] = system: MDA-MB-231; experiment: Induction of opsonization in human MDA-MB-231 cells assessed as increase in recruitment of anti-DNP antibody to cell surface at 1 uM preincubated with AlexaFluor-488-conjugated anti-DNP antibody for 30 mins followed by cell addition at pH 6 to 7.4 by flow cytometry; format: functional, cell-based
# [6] = system: MDA-MB-231; experiment: Induction of opsonization in human MDA-MB-231 cells assessed as increase in recruitment of anti-DNP antibody to cell surface at 1 uM measured after 5 mins at pH 6 to 7.4 by AlexaFluor-488-conjugated anti-DNP antibody based immunofluorescence microscopic analysis; format: functional
# In short: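 MDA-MB-231 grown on poly-L-lysine coverslips (~70% confluent), exposed to 1 μM conjugate 5 min at 37 °C, pH 7.4 or 6.0, methanol-fixed, stained 1 h at 37 °C with anti-DNP-A488 at 40 μg/mL, Hoechst counterstain; imaged with 20× objective.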
# [7] = system: MDA-MB-231; experiment: Induction of opsonization in human MDA-MB-231 cells assessed as increase in recruitment of anti-DNP antibody to cell surface at 1 uM preincubated for 5 mins at pH 6 to 7.4 followed by pooled human serum addition and measured in presence of FITC-labeled anti-human IgG antibody based flow cytometry; format: functional
# In short: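 300000 MDA-MB-231 in suspension exposed to 1 μM conjugate 5 min, 37 °C, pH 7.4 or 6.0; washed; blocked with human IgG isotype control 100 μg/mL, 20 min 4 °C; 12.5% pooled human complement serum 20 min 4 °C; then 25 μg/mL FITC anti-human IgG 30 min 4 °C; PFA-fixed, flow cytometry; fold over pH 7.4 serum-only.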
# [8] = system: MDA-MB-231; experiment: (§1) Induction of complement dependent cytotoxicity against human MDA-MB-231 cells assessed as cell lysis at 1 uM incubated for 5 mins at pH 6 followed by compound washout prior to anti-DNP antibody addition for 30 mins and subsequent pooled human serum addition measured after 4 hrs by LDH release assay relative to control; format: functional
# In short: (§2)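 240000 MDA-MB-231 exposed in suspension to 1 μM conjugate for 5 min, 37 °C, at pH 7.4 or 6.0, washed, 25 μg/mL unlabeled anti-DNP rabbit polyclonal 30 min 4 °C, then 12.5% pooled human complement serum in DMEM 4 h at 37 °C. Supernatant LDH (A490/A680); % lysis vs antibody-only cells without peptide.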
# [9] = system: MDA-MB-231; experiment: as §1, with “7.4” for “6”, “assay” for “assay relative to control”; format: functional, cell-based; in short: as §2
# [10] = system: MDA-MB-231; experiment: (§3) Induction of antibody dependent cytotoxicity against human MDA-MB-231 cells assessed as increase in cell lysis incubated for 5 mins at pH 6 to 7.4 followed by compound washout prior to anti-DNP antibody addition for 30 mins and subsequent human PBMC addition at 5:1 effector to target ratio measured after 4 hrs by LDH release assay; format: functional, cell-based
# [11] = system: MDA-MB-231; experiment: as §3, with “as” for “as increase in”, “lysis at 1 uM” for “lysis”, “6” for “6 to 7.4”, “assay relative to control” for “assay”; format: functional
# [12] = system: MDA-MB-231; experiment: as §3, with “as” for “as increase in”, “lysis at 0.1 uM” for “lysis”, “6” for “6 to 7.4”, “assay relative to control” for “assay”; format: functional
# [13] = system: MDA-MB-231; experiment: as §3, with “Cytotoxicity” for “Induction of antibody dependent cytotoxicity”, “lysis at 0.5 to 1 uM” for “lysis”, “anti-FITC polyclonal rabbit” for “anti-DNP”; format: cell-based; conditions: mda-mb-231, pH 6, 1 µM
# [14] = system: MDA-MB-231; experiment: Cytotoxicity against human MDA-MB-231 cells assessed as increase in cell lysis at <=10 uM measured after 4 hrs by LDH release assay; format: cell-based; conditions: mda-mb-231, 4 h
# [15] = system: MDA-MB-231; experiment: as §3, with “as” for “as increase in”, “lysis at 500 nM” for “lysis”, “haNK cell” for “PBMC”, “assay relative to control” for “assay”; format: functional
# In short: (§4)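 150000 MDA-MB-231 given conjugate 5 min at 37 °C, pH 7.4 or 6.0, washed at 4 °C, 25 μg/mL anti-DNP rabbit polyclonal 30 min 4 °C, then effectors 4 h at 37 °C: single-donor PBMCs at 50:1 in RPMI 1640, or haNK (F176V CD16 NK-92, IL-2-grown) at 5:1 in MEMα. Supernatant LDH; % lysis vs antibody+effector without peptide; mean ± SEM, n = 3–12.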
# [16] = system: MDA-MB-231; experiment: as §3, with “Cytotoxicity” for “Induction of antibody dependent cytotoxicity”, “lysis at 0.5 to 1 uM” for “lysis”, “anti-FITC polyclonal rabbit” for “anti-DNP”, “haNK cell” for “PBMC”; format: cell-based; conditions: mda-mb-231, pH 6, 1 µM
# In short: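 150000 target cells (MDA-MB-231; also LnCap, SK-OV-3 with haNK) treated with conjugate 5 min at 37 °C, pH 7.4 or 6.0, washed, 25 μg/mL anti-FITC rabbit polyclonal 30 min 4 °C, then 4 h at 37 °C with PBMCs at 50:1 (RPMI) or haNK at 5:1 (MEMα). LDH release; % lysis relative to antibody-only pH 7.4 cells; mean ± SEM, n = 3–12.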
# [17] = system: MDA-MB-231; experiment: Cytotoxicity against human MDA-MB-231 cells assessed as increase in cell lysis at 0.5 to 1 uM incubated for 5 mins at pH 6 to 7.4 followed by compound washout prior to human haNK cell addition at 5:1 effector to target ratio measured after 4 hrs by LDH release assay; format: cell-based; conditions: mda-mb-231, pH 6, 4 h
# [18] = system: MDA-MB-231; experiment: as §3, with “induction of” for “increase in”, “lysis at >500 nM” for “lysis”, “haNK cell” for “PBMC”; format: functional, cell-based; in short: as §4
# [19] = system: MDA-MB-231; experiment: as §3, with “as” for “as increase in”, “lysis at >1 uM” for “lysis”, “6” for “6 to 7.4”; format: functional, cell-based
# [20] = system: MDA-MB-231; experiment: Cytotoxicity against human MDA-MB-231 cells assessed as increase in cell lysis at 0.5 to 1 uM incubated for 5 mins at pH 6 to 7.4 followed by compound washout prior to human PBMC addition at 50:1 effector to target ratio measured after 4 hrs by LDH release assay; conditions: mda-mb-231, pH 6, 4 h
smiles,measurement,setting,value
CC[C@H](C)[C@H](NC(=O)[C@@H]1CCCN1C(=O)[C@H](CC(N)=O)NC(=O)[C@H](CCC(N)=O)NC(=O)[C@H](CCC(=O)O)NC(=O)[C@@H](N)CCCCNc1ccc([N+](=O)[O-])cc1[N+](=O)[O-])C(=O)N[C@@H](Cc1ccc(O)cc1)C(=O)N[C@@H](Cc1c[nH]c2ccccc12)C(=O)N[C@@H](C)C(=O)N[C@@H](CCCNC(=N)N)C(=O)N[C@@H](Cc1ccc(O)cc1)C(=O)N[C@@H](C)C(=O)N[C@@H](CC(=O)O)C(=O)N[C@@H](Cc1c[nH]c2ccccc12)C(=O)N[C@@H](CC(C)C)C(=O)N[C@@H](Cc1ccccc1)C(=O)N[C@H](C(=O)N[C@H](C(=O)N1CCC[C@H]1C(=O)N[C@@H](CC(C)C)C(=O)N[C@@H](CC(C)C)C(=O)N[C@@H](CC(C)C)C(=O)N[C@@H](CC(C)C)C(=O)N[C@@H](CCC(=O)O)C(=O)N[C@@H](CC(C)C)C(=O)N[C@@H](C)C(=O)N[C@@H](CC(C)C)C(=O)N[C@@H](CC(C)C)C(=O)N[C@H](C(=O)N[C@@H](CC(=O)O)C(=O)N[C@@H](C)C(=O)N[C@@H](CC(=O)O)C(=O)N[C@@H](CCC(=O)O)C(=O)NCC(=O)N[C@H](C(=O)NCC(N)=O)[C@@H](C)O)C(C)C)[C@@H](C)O)[C@@H](C)O (H-K(Dnp)EQNPIYWARYADWLFTTPLLLLELALLVDADEGTG-NH2),Activity,[1],Active
same,Activity,[2],Active
same,Activity,[3],Active
same,Drug uptake,[4],Not Active
same,Activity,[5],Active
same,Activity,[6],Active
same,Activity,[7],Active
same,Activity,[8],10%
same,Activity,[9],inactive
same,Activity,[10],Dose-dependent effect
same,Activity,[11],40%
same,Activity,[12],20%
same,Activity,[13],Non-Toxic
same,Activity,[14],Non-Toxic
same,Activity,[15],40%
same,Activity,[16],Non-Toxic
same,Activity,[17],Non-Toxic
same,Activity,[18],inactive
same,Activity,[19],inactive
same,Activity,[20],Non-Toxic
